In data set [1] the target is T1, Multidrug resistance-associated protein 1 (Homo sapiens, UniProt P33527). Put plainly: Inhibition of MRP1 in human 2008/MRP1 cells assessed as potentiation of doxorubicin-induced cytotoxicity by measuring cell survival at 2 uM after 5 days by MTS assay relative to control. The conditions noted are these: 120 h. It is filed as cell-based. An outline of the steps:
(§1)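 2008/MRP1 cells (retroviral human MRP1 transfectant; RPMI 1640, 10% FBS) at 4,000 per well, with 100 nM doxorubicin plus crude, unpurified click products in DMSO: 2 µM in the primary screen, 1 µM in the secondary. Incubated 5 days at 37 °C. MTS/PMS added for 2 h at 37 °C, absorbance read at 490 nm. % survival is relative to wells without DOX or product. Run in triplicate, at least three experiments.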
(In general: Formazan colour is commonly taken as a measure of viable cells.)

Data set [2] deals with T1, Multidrug resistance-associated protein 1. Put plainly: Inhibition of MRP1 in human 2008/MRP1 cells assessed as potentiation of doxorubicin-induced cytotoxicity by measuring cell survival at 1 uM after 5 days by MTS assay relative to control. It is filed as cell-based. The conditions noted are these: 120 h. In outline: as §1
Data set [3] can be described thus: Cytotoxicity against human 2008/MRP1 cells assessed as cell survival at 2 uM after 5 days by MTS assay relative to control. It counts as cell-based. The conditions noted are these: read-out: Survival.
Data set [4] concerns L929. Put plainly: Cytotoxicity against mouse L929 cells assessed as reduction in cell survival after 5 days by MTS assay. It counts as cell-based. The conditions noted are these: L929, 120 h.
The species named for data set [5] is Homo sapiens. Put plainly: Inhibition of P-gp in human LCC6MDR cells assessed as potentiation of paclitaxel-induced cytotoxicity by measuring fold reduction in paclitaxel IC50 at 1 uM after 5 days by MTS assay relative to paclitaxel alone. It is filed as cell-based.
For data set [6], the system named is MRP1. Put plainly: in vitro. The conditions noted are these: mouse, L929 cells (IC50) versus 2008/MRP1 cells (EC50).
Data set [7] relates to Mus musculus. Put plainly: Time duration at which plasma concentration stays above in vitro EC50 for MRP1 in Balb/c mouse at 10 mg/kg, iv measured up to 360 mins by LC-MS/MS analysis. It is filed as ADME, organism-based. The conditions noted are these: in vivo, 6 h. In outline: (§2)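 Female Balb/c mice given 10 mg/kg i.v. (25G needle) of the HCl salt, 1.5 mg/mL in NMP:Cremorphol:Tween 80:H₂O (5:5:4.5:85.5). Cardiac-puncture blood under ether at 15–360 min, 3 mice per time point; plasma spun 16,000 g, stored −20°C. Methanol precipitation with [¹³C6]paclitaxel internal standard; LC-MS/MS, BEH C18, water/methanol with 0.1% formic acid gradient. Mean ± SEM.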

The species named for data set [8] is Homo sapiens. Put plainly: Effect on MRP1 expression in human 2008/MRP1 cells up to 5 uM after 3 days by FITC staining based flow cytometry. It is filed as functional, cell-based. (In general: Flow cytometry measures light scatter and fluorescence of single cells or particles in a stream.)
Data set [9] is filed under the species Homo sapiens. Put plainly: Effect on doxorubicin influx in human 2008/P cells at 2 uM incubated up to 60 mins by flow cytometric analysis. It counts as functional, cell-based.
The species named for data set [10] is Homo sapiens. Put plainly: Effect on doxorubicin influx in human 2008/MRP1 cells at 2 uM incubated up to 60 mins by flow cytometric analysis. It is filed as functional, cell-based.
Data set [11] concerns the target T1, Multidrug resistance-associated protein 1. Put plainly: Inhibition of MRP1 in human 2008/MRP1 cells assessed as effect on doxorubicin efflux at 2 uM up to 105 mins by flow cytometric analysis. It is filed as cell-based. An outline of the steps: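 Efflux: cells preloaded with 20 µM DOX in supplemented RPMI1640 for 1 h at 37°C, washed, then kept with or without 2 µM modulator. […] Mean ± SEM; paired t test at each time point.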

Data set [12] is described as follows: Plasma concentration in Balb/c mouse at 10 mg/kg, iv measured up to 360 mins by LC-MS/MS analysis. It is filed as ADME, organism-based. The conditions noted are these: in vivo, 6 h, BLD = below limit of detection. An outline of the steps: as §2
A short description of data set [13]: Solubility in NMP/Cremorphol/Tween80/H2O (5:5:4.5:85.5) formulation. It counts as physicochemical.

SMILES strings stand for the structures. Active and inactive are the calls of the source. The rule behind the calls is not given here.

T1 sequence (P33527 whole entry): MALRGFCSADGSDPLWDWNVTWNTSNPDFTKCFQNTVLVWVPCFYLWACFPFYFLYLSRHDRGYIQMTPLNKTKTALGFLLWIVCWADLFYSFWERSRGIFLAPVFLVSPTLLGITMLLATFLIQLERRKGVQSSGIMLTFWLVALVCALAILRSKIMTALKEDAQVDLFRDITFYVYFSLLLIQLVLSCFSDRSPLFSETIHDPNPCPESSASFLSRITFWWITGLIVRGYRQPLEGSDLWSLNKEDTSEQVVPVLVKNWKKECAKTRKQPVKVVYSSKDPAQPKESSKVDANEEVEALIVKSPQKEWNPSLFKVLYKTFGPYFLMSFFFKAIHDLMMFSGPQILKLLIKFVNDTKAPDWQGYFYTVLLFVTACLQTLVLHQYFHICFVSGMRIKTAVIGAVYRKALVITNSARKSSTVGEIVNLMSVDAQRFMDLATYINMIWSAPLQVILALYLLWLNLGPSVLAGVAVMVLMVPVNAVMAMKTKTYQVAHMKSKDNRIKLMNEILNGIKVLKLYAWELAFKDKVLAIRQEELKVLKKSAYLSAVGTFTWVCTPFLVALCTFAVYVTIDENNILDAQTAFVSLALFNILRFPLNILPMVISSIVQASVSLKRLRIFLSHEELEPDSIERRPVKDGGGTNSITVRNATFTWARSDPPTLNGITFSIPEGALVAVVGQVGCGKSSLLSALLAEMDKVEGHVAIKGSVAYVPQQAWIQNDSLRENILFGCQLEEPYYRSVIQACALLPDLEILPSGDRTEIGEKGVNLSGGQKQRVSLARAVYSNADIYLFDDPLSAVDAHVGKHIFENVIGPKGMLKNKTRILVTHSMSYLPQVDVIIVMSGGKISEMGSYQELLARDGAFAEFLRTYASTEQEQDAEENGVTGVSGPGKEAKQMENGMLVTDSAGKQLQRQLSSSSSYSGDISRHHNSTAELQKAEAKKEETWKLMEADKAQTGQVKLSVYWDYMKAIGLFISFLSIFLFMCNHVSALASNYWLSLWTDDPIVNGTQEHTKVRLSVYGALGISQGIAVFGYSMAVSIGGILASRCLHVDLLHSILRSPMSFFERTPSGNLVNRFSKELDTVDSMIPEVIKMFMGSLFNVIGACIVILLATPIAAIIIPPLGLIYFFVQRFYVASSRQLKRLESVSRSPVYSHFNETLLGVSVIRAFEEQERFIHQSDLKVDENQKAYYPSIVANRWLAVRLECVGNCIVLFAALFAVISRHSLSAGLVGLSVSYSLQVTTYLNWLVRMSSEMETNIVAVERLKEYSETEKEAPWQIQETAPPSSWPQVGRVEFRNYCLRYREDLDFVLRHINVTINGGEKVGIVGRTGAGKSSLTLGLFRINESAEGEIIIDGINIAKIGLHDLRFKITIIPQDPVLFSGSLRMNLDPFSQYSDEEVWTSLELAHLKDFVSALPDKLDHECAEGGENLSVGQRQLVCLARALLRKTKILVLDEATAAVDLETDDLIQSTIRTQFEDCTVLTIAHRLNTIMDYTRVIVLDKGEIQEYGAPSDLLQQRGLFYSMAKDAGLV

One may read the IC50 as the concentration that inhibits the measured activity by half. Regarding `O=c1cc(-c2ccccc2)oc2cc(OCCN(Cc3ccccc3)Cc3cn(CCOCCOCCOc4ccc(-c5cc(=O)c6cc(F)ccc6o5)cc4)nn3)ccc12`, the Survival in data set [1] came out at 44%; in [2] it was 50%. Moreover, the viability at 120 h, 2 µM in [3] was 72%. The IC50 in data set [4] was more than 100 µM. Moreover, the Ratio IC50 in data set [5] was 16.9. In addition, the selectivity ratio in data set [6] is more than 641.
Regarding `O=c1cc(-c2ccc(OCCOCCn3cc(CCCOc4ccc5c(=O)cc(-c6ccccc6)oc5c4)nn3)cc2)oc2ccccc12`, the Survival in [1] came to 23%; in [2] it was 30%. Further, the viability at 120 h, 2 µM in data set [3] is 92%. In data set [4], the IC50 was more than 100 µM. In addition, the Ratio IC50 in data set [5] was found to be 19.1. Also, the selectivity ratio in data set [6] was more than 662.
`Cc1ccc2oc(-c3ccc(OCCCCc4cn(CCOCCOCCOc5ccc(-c6cc(=O)c7cc(C)ccc7o6)cc5)nn4)cc3)cc(=O)c2c1`: the Survival in data set [1] stood at 38%; in [2], 50%. Also, the viability at 120 h, 2 µM in data set [3] came out at 100%. Further, in [4], the IC50 is more than 50 µM. Also, the Ratio IC50 in data set [5] amounted to 58.8. Besides, the selectivity ratio in [6] is more than 365.
As for `Cl.O=c1cc(-c2ccc(OCCCc3cn(CCOCCOc4ccc5c(=O)cc(-c6ccccc6)oc5c4)nn3)cc2)oc2cc(F)ccc12`, the Time in data set [7] is 90 min.
`O=c1cc(-c2ccc(OCCOCCn3cc(CCCCOc4ccc5c(=O)cc(-c6ccccc6)oc5c4)nn3)cc2)oc2ccccc12`: the Survival in data set [1] worked out at 30%; in [2], 42%. In data set [3], the viability at 120 h, 2 µM turned out to be 95%. For the same compound, the IC50 in [4] was more than 100 µM. Further, in data set [5], the Ratio IC50 amounted to 19.8. For the same compound, the selectivity ratio in data set [6] is more than 1150.
For the compound `Cc1ccc2oc(-c3ccc(OCCCCc4cn(CCOCCOc5ccc(-c6cc(=O)c7cc(F)ccc7o6)cc5)nn4)cc3)cc(=O)c2c1`, the Survival in [1] turned out to be 30%; in data set [2], 38%. For the same compound, in data set [3], the viability at 120 h, 2 µM came to 99%. The IC50 in [4] is more than 100 µM. In addition, the Ratio IC50 in [5] stood at 99.2. Besides, the selectivity ratio in data set [6] is more than 400.
As to `Cc1ccc2oc(-c3ccc(OCCCCc4cn(CCOCCOCCOc5ccc(-c6cc(=O)c7cc(F)ccc7o6)cc5)nn4)cc3)cc(=O)c2c1`, the Survival in data set [1] is given as 34%; in [2], 41%. For the same compound, the viability at 120 h, 2 µM in [3] worked out at 100%. The IC50 in data set [4] is more than 100 µM. For the same compound, the Ratio IC50 in data set [5] was 99.2. The selectivity ratio in [6] is more than 461.
For the compound `Cc1ccc2oc(-c3ccc(OCCCCc4cn(CCOCCOc5ccc(-c6cc(=O)c7ccccc7o6)cc5)nn4)cc3)cc(=O)c2c1`, the Survival in data set [1] turned out to be 20%; in data set [2] it was 25%. Further, in data set [3], the viability at 120 h, 2 µM was determined as 85%. For the same compound, the IC50 in data set [4] was more than 57 µM. Moreover, the Ratio IC50 in data set [5] is 69. In addition, the selectivity ratio in data set [6] is more than 553.
With `O=c1cc(-c2ccccc2)oc2cc(OCCCc3cn(CCOCCOc4ccc5c(=O)cc(-c6ccccc6)oc5c4)nn3)ccc12`, the Survival stood at 45% in data set [1] and 49% in data set [2]. In [3], the viability at 120 h, 2 µM is 98%. Also, the IC50 in data set [4] is more than 100 µM. In addition, the Ratio IC50 in [5] amounted to 4. In data set [6], the selectivity ratio is more than 336.
In the case of `O=c1cc(-c2ccc(OCCCc3cn(CCOCCOCCOc4ccc(-c5cc(=O)c6cc(F)ccc6o5)cc4)nn3)cc2)oc2cc(F)ccc12`, the Survival in data set [1] stood at 42%; in [2], 48%. The viability at 120 h, 2 µM in [3] amounted to 95%. Moreover, in [4], the IC50 was more than 100 µM. The Ratio IC50 in data set [5] amounted to 22.7. Besides, the selectivity ratio in data set [6] is more than 971.
`O=c1cc(-c2ccccc2)oc2cc(OCCN(Cc3ccccc3)Cc3cn(CCOCCOc4ccc(-c5cc(=O)c6cc(F)ccc6o5)cc4)nn3)ccc12`: the Survival was 36% in data set [1] and 46% in data set [2]. In data set [3], the viability at 120 h, 2 µM worked out at 87%. In addition, the IC50 in data set [4] was more than 100 µM. For the same compound, in data set [5], the Ratio IC50 worked out at 26.5. The selectivity ratio in data set [6] is more than 645.
With `O=c1cc(-c2ccc(OCCCc3cn(CCOCCOc4ccc5c(=O)cc(-c6ccccc6)oc5c4)nn3)cc2)oc2cc(F)ccc12` [listing 1 of 2 here], the outcome in [8], in data set [9] and in data set [10] was inactive. The Ratio IC50 in data set [5] turned out to be 40.7.
For `O=c1cc(-c2ccccc2)oc2cc(OCCCc3cn(CCOCCOCCOc4ccc(-c5cc(=O)c6cc(F)ccc6o5)cc4)nn3)ccc12`, the Survival stood at 48% in data set [1] and 49% in [2]. The viability at 120 h, 2 µM in data set [3] was determined as 88%. Besides, in [4], the IC50 was more than 100 µM. Further, the Ratio IC50 in data set [5] was determined as 16. The selectivity ratio in [6] was more than 1050.
In the case of `O=c1cc(-c2ccc(OCCOCCn3cc(COCCOc4ccc5c(=O)cc(-c6ccccc6)oc5c4)nn3)cc2)oc2ccccc12`, the Survival in data set [1] is 31%; in data set [2], 46%. The viability at 120 h, 2 µM in data set [3] turned out to be 97%. Besides, the IC50 in data set [4] was more than 50 µM. Further, the Ratio IC50 in [5] is 3.3. The selectivity ratio in [6] is more than 190.
Regarding `O=c1cc(-c2ccc(OCCOCCOCCn3cc(CCCOc4ccc(-c5cc(=O)c6ccc(F)cc6o5)cc4)nn3)cc2)oc2ccccc12`, the Survival in [1] worked out at 44%; in data set [2], 51%. The viability at 120 h, 2 µM in [3] is 93%. For the same compound, the half-inhibitory concentration (IC50) in [4] is more than 100 µM. Also, the Ratio IC50 in data set [5] came out at 4. Besides, the selectivity ratio in [6] is more than 481.
Take `O=c1cc(-c2ccc(OCCCc3cn(CCOCCOc4ccc5c(=O)cc(-c6ccccc6)oc5c4)nn3)cc2)oc2cc(F)ccc12` [listing 2 of 2 here]: the Survival in data set [1] came out at 41%; in [2], 49%. Besides, the viability at 120 h, 2 µM in data set [3] was determined as 93%. For the same compound, the IC50 in data set [4] was more than 100 µM. For the same compound, in data set [11], the INH entry was “Active”. Moreover, the selectivity ratio in data set [6] was more than 1890.
Consider `Cc1ccc2oc(-c3ccc(OCCOCCOCCOCCOCCOc4ccc(-c5cc(=O)c6cc(C)ccc6o5)cc4)cc3)cc(=O)c2c1`, for which the IC50 in [4] is more than 100 µM. In addition, in [12], the Cp entry was “Bld”. Also, the solubility result in [13] is “Insoluble”.
With `O=c1cc(-c2ccccc2)oc2cc(OCCOCc3cn(CCOCCOCCOc4ccc(-c5oc6ccccc6c(=O)c5OCc5ccccc5)cc4)nn3)ccc12`, the Survival in data set [1] is reported as 45%; in data set [2], 48%. In addition, the viability at 120 h, 2 µM in data set [3] was determined as 95%. Further, in [4], the IC50 was more than 100 µM. Besides, the Ratio IC50 in data set [5] was found to be 46.7. The selectivity ratio in data set [6] is more than 518.
As for `O=c1cc(-c2ccc(OCCCc3cn(CCOCCOc4ccc(-c5cc(=O)c6ccccc6o5)cc4)nn3)cc2)oc2ccccc12`, the Survival in data set [1] worked out at 29%; in data set [2], 51%. Further, the viability at 120 h, 2 µM in data set [3] was determined as 81%. Further, the IC50 in data set [4] worked out at 60 µM. For the same compound, in data set [5], the Ratio IC50 amounted to 31.7. Besides, the selectivity ratio in data set [6] stood at 531.
On to `Cc1ccc2oc(-c3ccc(OCCOCCOCCn4cc(CCCOc5ccc(-c6cc(=O)c7ccc(F)cc7o6)cc5)nn4)cc3)cc(=O)c2c1`, for which the Survival is listed as 45% in data set [1] and 50% in data set [2]. Moreover, the viability at 120 h, 2 µM in data set [3] came out at 95%. Further, in data set [4], the IC50 was more than 100 µM. In addition, the Ratio IC50 in data set [5] came out at 36.9. In [6], the selectivity ratio was more than 826.

The record behind these values is ChEMBL document CHEMBL4257575, “Discovery of Novel Flavonoid Dimers To Reverse Multidrug Resistance Protein 1 (MRP1, ABCC1) Mediated Drug Resistance in Cancers Using a High Throughput Platform with "Click Chemistry"” (J Med Chem, 2018).
